As a reminder, the DC50 is the concentration giving 50% degradation. One may read the Kd as the free concentration of one partner at which half of the binding sites on the other are occupied at equilibrium, for simple one-to-one binding.

SMILES strings stand for the structures.

In series [1] the target is T1, Signal transducer and activator of transcription 3 (Homo sapiens, UniProt P40763). In words: Induction of STAT3 degradation in human MOLM-16 cells for 4 hrs by western blot analysis. The class given is cell-based. The settings on record: molm16. The gist of the method: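 Cells treated 4 h with compounds across 25 nM to 100 μM; STAT proteins detected by Western blot with GAPDH as loading control; STAT3 DC50 estimated by densitometry of STAT3 relative to GAPDH. Applies to MOLM-16 for all STATs, and to SU-DHL-1 and SUP-M2 for STAT3.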
On the technique in general: Immunoblotting shows a protein as a band on a membrane.

The nature of series [2]: Antitumor activity against human MOLM16 cells xenografted in SCID mouse assessed as tumor regression at 50 mg/kg, iv administered weekly measured after 2 weeks. In kind it is functional. The gist of the method: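 SCID mice bearing MOLM-16 xenografts given compound iv once weekly at 25 or 50 mg/kg. Tumor volume and body weight measured every 2 days. Growth inhibition expressed against vehicle-treated controls.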
Background: Xenograft models place foreign cells or tissue in a host animal.

Series [3] in a line: Toxicity in SCID mouse xenografted with human MOLM16 cells assessed as body weight loss at 25 to 50 mg/kg, iv for 65 days. In kind it is organism-based. Conditions: in vivo, 1560 h, dose 25-50 mg/kg, time 65 day. The gist of the method:
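SCID mice bearing MOLM-16 xenografts dosed intravenously at 25 or 50 mg/kg on a weekly schedule; vehicle 10% PEG400/90% PBS; body weight and tumor volume measured every 2 days; signs of toxicity monitored during and after treatment.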

Series [4] has as its target T1, Signal transducer and activator of transcription 3. In words: Binding affinity to human recombinant STAT3 assessed as dissociation constant incubated for 15 mins by biolayer interferometry. Put shortly:
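Biolayer interferometry with recombinant human STAT1, STAT2, STAT3, STAT4, STAT5A, STAT5B or STAT6 proteins containing their SH2 domain. Compound run in 2× serial dilutions from 200 nM. Kd taken from steady-state fitting of equilibrium responses against concentration using a 1:1 binding model.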

Series [5] is described as follows: Drug uptake in SCID mouse xenografted with human MOLM16 cells assessed as (2-(((5S,8S,10aR)-8-(((S)-5-amino-1-(benzhydrylamino)-1,5-dioxopentan-2-yl)carbamoyl)-3-(8-(2-(2,6-dioxopiperidin-3-yl)-1-oxoisoindolin-4-yl)oct-7-yno yl)-6-oxodecahydropyrrolo[1,2-a][1,5]diazocin-5-yl)carbamoyl)-1H-indole-5-carbonyl)phosphonic acid level in tumor tissue at 50 mg/kg, iv measured after 1 hrs by LC-MS/MS. The class given is ADME, organism-based. Conditions: in vivo. The gist of the method:
(§1)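 SCID mice bearing MOLM-16 xenografts given a single iv dose of 50 mg/kg. Concentrations of parent and hydrolysis product measured in plasma (ng/mL) and tumor tissue (ng/g) at 1, 6 and 24 h.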

Series [6] in a line: Drug uptake in SCID mouse xenografted with human MOLM16 cells assessed as (2-(((5S,8S,10aR)-8-(((S)-5-amino-1-(benzhydrylamino)-1,5-dioxopentan-2-yl)carbamoyl)-3-(8-(2-(2,6-dioxopiperidin-3-yl)-1-oxoisoindolin-4-yl)oct-7-yno yl)-6-oxodecahydropyrrolo[1,2-a][1,5]diazocin-5-yl)carbamoyl)-1H-indole-5-carbonyl)phosphonic acid level in tumor tissue at 50 mg/kg, iv measured after 6 hrs by LC-MS/MS. In kind it is ADME, organism-based. The settings on record: in vivo. The gist of the method:
as §1

T1 sequence (P40763 whole entry): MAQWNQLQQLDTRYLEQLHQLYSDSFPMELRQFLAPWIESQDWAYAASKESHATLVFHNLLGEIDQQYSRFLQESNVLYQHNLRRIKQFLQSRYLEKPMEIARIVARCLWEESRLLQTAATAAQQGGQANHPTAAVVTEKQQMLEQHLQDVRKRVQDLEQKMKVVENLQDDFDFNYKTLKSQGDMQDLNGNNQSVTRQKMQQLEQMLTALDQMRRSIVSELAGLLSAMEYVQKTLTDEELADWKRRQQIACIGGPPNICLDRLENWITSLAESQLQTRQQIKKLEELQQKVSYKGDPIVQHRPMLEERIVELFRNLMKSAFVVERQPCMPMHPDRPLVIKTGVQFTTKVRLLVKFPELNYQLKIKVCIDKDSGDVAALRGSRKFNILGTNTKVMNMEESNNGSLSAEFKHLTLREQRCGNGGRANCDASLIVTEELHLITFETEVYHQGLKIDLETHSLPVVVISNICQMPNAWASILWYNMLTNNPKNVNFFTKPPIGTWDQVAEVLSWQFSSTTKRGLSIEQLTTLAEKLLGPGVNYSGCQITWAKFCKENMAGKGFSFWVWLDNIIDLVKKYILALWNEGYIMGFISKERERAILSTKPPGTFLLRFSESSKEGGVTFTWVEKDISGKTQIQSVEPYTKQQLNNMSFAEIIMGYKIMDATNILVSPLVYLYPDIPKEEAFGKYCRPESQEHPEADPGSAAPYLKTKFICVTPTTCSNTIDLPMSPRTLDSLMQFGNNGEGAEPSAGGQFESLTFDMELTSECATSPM

As for `NC(=O)CC[C@H](NC(=O)[C@@H]1CC[C@@H]2CCN(C(=O)CCCCCC#Cc3cccc4c3CN(C3CCC(=O)NC3=O)C4=O)C[C@H](NC(=O)c3cc4cc(C(=O)P(=O)(O)O)ccc4[nH]3)C(=O)N21)C(=O)NC(c1ccccc1)c1ccccc1` (stereo partly specified), the DC50 in series [1] was found to be 120 nM. For the same compound, the Activity is 100% in series [2] and “Non-Toxic” in series [3]. Besides, the Kd in series [4] was found to be 28 nM.
For `NC(=O)CC[C@H](NC(=O)[C@@H]1CC[C@@H]2CCN(C(=O)CCCCCC#Cc3cccc4c3CN(C3CCC(=O)NC3=O)C4=O)C[C@H](NC(=O)c3cc4cc(C(F)(F)P(=O)(O)O)ccc4[nH]3)C(=O)N21)C(=O)NC(c1ccccc1)c1ccccc1` (stereo partly specified), the Drug uptake in series [5] is 6350 ng/g; in series [6], 1750 ng/g.

Values taken from ChEMBL document CHEMBL4706770, “SD-91 as A Potent and Selective STAT3 Degrader Capable of Achieving Complete and Long-Lasting Tumor Regression” (ACS Med Chem Lett, 2021).
